Data from ChEMBL document CHEMBL3616457, “Synthesis and biological evaluation of new symmetric curcumin derivatives” (Bioorg Med Chem Lett, 2015).
Converted amounts (≈) assume the structure as drawn. The source made the active and inactive calls. The calls are words filed in the database; no cut-off is given here.

Columns and labels:
A549 = test: Cytotoxicity against human A549 cells at 1 to 500 ug/ml incubated for 24 hrs by MTT assay; type: functional, cell-based
Procedure, shortened: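 A549 lung cancer cells grown in MEM with 10% FBS, penicillin and streptomycin, at 37 °C under 5% CO2. Compounds made up at 2 mg/mL in DMSO, filter-sterilized, diluted in medium to 1, 10, 50, 100 and 500 μg/mL. Exposure 24 h, 0.1% DMSO control. MTT (5 mg/mL stock) added for 4 h, formazan dissolved in DMSO, read at 545 nm. Triplicate.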

[1] = Antioxidant activity assessed as H2O2 scavenging activity; type: physicochemical
Procedure, shortened: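 H2O2 prepared at 2.0 mM in 0.2 M phosphate buffer pH 7.4. Compounds at 10–50 μg/mL added to 0.6 mL of this solution and made up to 4 mL with buffer. H2O2 absorbance read at 230 nm against a buffer blank. % inhibition = [(blank−test)/blank]×100, IC50 derived from the concentration series.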

[2] = Antioxidant activity assessed as DPPH radical scavenging activity; type: physicochemical
Procedure, shortened: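 DPPH stock 0.1 mmol in DMSO. 1 mL sample diluted with 2 mL DMSO, mixed with 2 mL DPPH stock, absorbance at 517 nm. Tested at 10–50 μg/mL. % inhibition = [(blank−test)/blank]×100, IC50 derived from the concentration series. Run twice.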

[3] = Anti-inflammatory activity assessed as inhibition of bovine serum albumin denaturation at 10 to 500 ug/ml incubated for 15 mins at 37 degC; type: functional
Procedure, shortened: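 Compounds dissolved in minimal DMF, diluted in 0.2 M phosphate buffer pH 7.4 (final DMF <2.5%). 4 mL test solution mixed with 1 mL of 1 mM albumin and held 15 min at 37 °C, then heated 15 min at 70 °C to denature. After cooling, turbidity read at 660 nm. % inhibition calculated against a no-drug control.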

SMILES: COc1cc(/C=C/C(=O)/C=C(O)/C=C/c2ccc(OCC(=O)N(C)c3ccccc3)c(OC)c2)ccc1OCC(=O)N(C)c1ccccc1
- Activity (A549): Active
- IC50 [1]: 63.21 µg/mL (≈ 95.4 µM)
- IC50 [2]: 12.05 µg/mL (≈ 18.2 µM)
- inhibition [3]: Active

SMILES: COc1cc(/C=C/C(=O)/C=C(O)/C=C/c2ccc(OCC(=O)Nc3cccc4ccccc34)c(OC)c2)ccc1OCC(=O)Nc1cccc2ccccc12
- Activity (A549): Active
- IC50 [1]: 41.4 µg/mL (≈ 56.3 µM)
- IC50 [2]: 12.65 µg/mL (≈ 17.2 µM)

SMILES: COc1cc(/C=C/C(=O)/C=C(O)/C=C/c2ccc(OCC(=O)NC3CCCCC3)c(OC)c2)ccc1OCC(=O)NC1CCCCC1
- Activity (A549): Active
- IC50 [1]: 26.14 µg/mL (≈ 40.4 µM)
- IC50 [2]: 16 µg/mL (≈ 24.7 µM)
- inhibition [3]: Active

SMILES: COc1cc(/C=C/C(=O)/C=C(O)/C=C/c2ccc(OCC(=O)Nc3ccccc3)c(OC)c2)ccc1OCC(=O)Nc1ccccc1
- Activity (A549): Active
- IC50 [1]: 63.7 µg/mL (≈ 100 µM)
- IC50 [2]: 23.77 µg/mL (≈ 37.5 µM)
- inhibition [3]: Active

SMILES: COc1cc(/C=C/C(=O)CC(=O)/C=C/c2ccc(O)c(OC)c2)ccc1O [CURCUMIN]
- Activity (A549): Active
- IC50 [1]: 34.71 µg/mL (≈ 94.2 µM)
- IC50 [2]: 14.83 µg/mL (≈ 40.3 µM)
- inhibition [3]: Active

SMILES: COc1cc(/C=C/C(=O)/C=C(O)/C=C/c2ccc(OCC(=O)Nc3ccc(C)cc3)c(OC)c2)ccc1OCC(=O)Nc1ccc(C)cc1
- Activity (A549): Active
- IC50 [1]: 61.98 µg/mL (≈ 93.5 µM)
- IC50 [2]: 22.85 µg/mL (≈ 34.5 µM)
- inhibition [3]: Active

SMILES: O=C1O[C@H]([C@@H](O)CO)C(O)=C1O [ASCORBIC ACID]
- IC50 [1]: 67.54 µg/mL (≈ 383 µM)
- IC50 [2]: 32.74 µg/mL (≈ 186 µM)

SMILES: O=C(O)Cc1ccccc1Nc1c(Cl)cccc1Cl
- inhibition [3]: Active

SMILES: CCN(CC)C(=O)COc1ccc(/C=C/C(=O)/C=C(O)/C=C/c2ccc(OCC(=O)N(CC)CC)c(OC)c2)cc1OC
- Activity (A549): Active
- IC50 [1]: 68.16 µg/mL (≈ 115 µM)
- IC50 [2]: 19.68 µg/mL (≈ 33.1 µM)
- inhibition [3]: Active

SMILES: COc1cc(/C=C/C(=O)/C=C(O)/C=C/c2ccc(OCC(=O)Nc3ccc(F)cc3)c(OC)c2)ccc1OCC(=O)Nc1ccc(F)cc1
- Activity (A549): Active
- IC50 [1]: 70.51 µg/mL (≈ 105 µM)
- IC50 [2]: 24.26 µg/mL (≈ 36.2 µM)
- inhibition [3]: Active

SMILES: COc1cc(/C=C/C(=O)/C=C(O)/C=C/c2ccc(OCC(=O)Nc3ccc(Cl)cc3)c(OC)c2)ccc1OCC(=O)Nc1ccc(Cl)cc1
- Activity (A549): Active
- IC50 [1]: 65.4 µg/mL (≈ 93 µM)
- IC50 [2]: 12.92 µg/mL (≈ 18.4 µM)
